The record followed here is ChEMBL document CHEMBL1629450, “Design, synthesis, and evaluation of dibenzo[c,h][1,6]naphthyridines as topoisomerase I inhibitors and potential anticancer agents” (J Med Chem, 2010).

Series [1] concerns the target T1, DNA topoisomerase 1 (Homo sapiens) (UniProt P11387).
T1 sequence (whole entry): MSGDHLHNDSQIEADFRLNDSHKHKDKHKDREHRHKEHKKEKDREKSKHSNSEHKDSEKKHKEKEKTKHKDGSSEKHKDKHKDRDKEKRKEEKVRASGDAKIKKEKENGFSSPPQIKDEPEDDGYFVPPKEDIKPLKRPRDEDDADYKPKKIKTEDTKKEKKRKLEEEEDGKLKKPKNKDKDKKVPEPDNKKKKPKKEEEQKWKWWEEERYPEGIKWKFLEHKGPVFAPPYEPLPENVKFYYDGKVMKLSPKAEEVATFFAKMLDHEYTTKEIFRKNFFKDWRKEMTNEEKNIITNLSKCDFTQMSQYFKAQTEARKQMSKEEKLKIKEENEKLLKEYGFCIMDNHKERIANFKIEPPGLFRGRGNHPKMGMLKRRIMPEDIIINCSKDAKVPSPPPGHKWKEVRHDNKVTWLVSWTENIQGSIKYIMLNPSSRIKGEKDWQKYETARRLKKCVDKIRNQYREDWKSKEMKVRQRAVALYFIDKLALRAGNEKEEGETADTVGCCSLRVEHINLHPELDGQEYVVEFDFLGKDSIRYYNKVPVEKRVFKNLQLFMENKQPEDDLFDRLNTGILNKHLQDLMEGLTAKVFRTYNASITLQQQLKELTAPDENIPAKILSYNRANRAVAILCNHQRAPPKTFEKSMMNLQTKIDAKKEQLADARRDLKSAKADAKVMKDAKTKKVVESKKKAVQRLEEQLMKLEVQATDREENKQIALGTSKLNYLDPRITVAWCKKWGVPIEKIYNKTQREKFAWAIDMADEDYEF
Put plainly: Inhibition of human topoisomerase 1 assessed as induction of DNA damage using 161 base-pair fragment form pBluescript SK(-) phagemid DNA substrate by DNA cleavage assay. The method in brief:
(§1)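 Baculovirus-purified human recombinant Top1 with 161 bp PvuII/HindIII fragment of pBluescript SK(-), 3'-end labeled at HindIII site with [α-32P]-dGTP by Klenow fill-in (~50 000 dpm/reaction). Incubated with drug, four 10-fold dilutions from 100 μM, 30 min at 22 °C. Stopped with 0.5% SDS (final), resolved on denaturing 16% polyacrylamide/7 M urea gels. Cleavage scored semiquantitatively.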

A short description of series [2]: Solubility of the compound in dimethyl sulfoxide solvent. It is filed as physicochemical.
In series [3] the target is T1, DNA topoisomerase 1 (Homo sapiens). Nature of the series: Inhibition of human topoisomerase 1 assessed as induction of DNA cleavage at base-pair 97 using 161 base-pair fragment form pBluescript SK(-) phagemid DNA substrate by DNA cleavage assay. A digest of the protocol: as §1
Series [4] is described as follows: Solubility of the compound in chloroform solvent. It is filed as physicochemical.
Series [5] is described as follows: Solubility of the compound in methanol solvent. It is filed as physicochemical.
Another series relates to MCF7. Put plainly: Antiproliferative activity against human MCF7 cells after 48 hrs by SRB assay. It is filed as functional. To be noted: MCF7, 48 h. (In SRB staining, fixed cells bind dye roughly in proportion to their protein.)
In the next series the test system is UACC-62. Nature of the series: Antiproliferative activity against human UACC62 cells after 48 hrs by SRB assay. It is filed as functional. To be noted: UACC-62, 48 h.
For another series, the system named is SF-539. Nature of the series: Antiproliferative activity against human SF539 cells after 48 hrs by SRB assay. It is filed as functional. To be noted: SF-539, 48 h.
A further series relates to COLO 205. Nature of the series: Antiproliferative activity against human COLO205 cells after 48 hrs by SRB assay. It is filed as functional. To be noted: COLO 205, 48 h.
The nature of series [6]: Antiproliferative activity against human RPMI18226 cells after 48 hrs by SRB assay. It is filed as functional. The settings on record: RPMI18226, 48 h.
For the next series, the system named is UO-31. Nature of the series: Antiproliferative activity against human UO31 cells after 48 hrs by SRB assay. It is filed as functional. To be noted: UO-31, 48 h.
The target in series [7] is T1, DNA topoisomerase 1 (Homo sapiens). Nature of the series: Inhibition of human topoisomerase 1 assessed as induction of DNA cleavage at base-pair 119 using 161 base-pair fragment form pBluescript SK(-) phagemid DNA substrate by DNA cleavage assay. A digest of the protocol:
as §1

For the next series, the system named is K562. Put plainly: Antiproliferative activity against human K562 cells after 48 hrs by SRB assay. It is filed as functional. The settings on record: K562, 48 h.
The nature of series [8]: Antiproliferative activity against human OVACR3 cells after 48 hrs by SRB assay. It is filed as functional. To be noted: OVACR3, 48 h.
In the next series the test system is HCT-116. Put plainly: Antiproliferative activity against human HCT116 cells after 48 hrs by SRB assay. It is filed as functional. The settings on record: HCT-116, 48 h.
In the next series the test system is DU-145. Nature of the series: Antiproliferative activity against human DU145 cells after 48 hrs by SRB assay. It is filed as functional. The settings on record: DU-145, 48 h.
The subject of a further series is SN12C. Nature of the series: Antiproliferative activity against human SN12C cells after 48 hrs by SRB assay. It is filed as functional.
For another series, the system named is HOP-62. Nature of the series: Antiproliferative activity against human HOP62 cells after 48 hrs by SRB assay. It is filed as functional. The settings on record: HOP-62, 48 h.
Another series deals with IGROV-1. Nature of the series: Antiproliferative activity against human IGROV1 cells after 48 hrs by SRB assay. The settings on record: IGROV-1, 48 h. It is filed as functional.

The source made the active and inactive calls. The rule behind the calls is not given here.

Turning to `COc1cc2c(=O)n(C)c3c4ccccc4[nH]c(=O)c3c2cc1OC`, in series [1], the inhibition result is “inactive”.
As for `C=CCn1c(=O)c2cc(OC)c(OC)cc2c2c(=O)[nH]c3ccccc3c21`, in [1], the inhibition result was “inactive”.
Turning to `COc1cc2c(Cl)nc3c4ccccc4nc(Cl)c3c2cc1OC`, the inhibition entry in [1] is “inactive”.
In the case of `COc1cc2c(=O)n(C)c3c4ccccc4nc(Cl)c3c2cc1OC`, the solubility result in series [2], in [4] and in series [5] was “soluble” each time. The inhibition entry in [3] and in [1] was “Active” in each case.
As to `COc1cc2c(=O)n(CCCN3CCOCC3)c3c4ccccc4nc(Cl)c3c2cc1OC`, the GI50 in the series with MCF7 turned out to be 0.4 µM; with UACC-62, 6.8 µM; in the series with SF-539 it was 12.3 µM; with COLO 205, 0.33 µM; in [6], 0.1 µM; in the series with UO-31, 0.02 µM. The GI50 in the series on K562 stood at 0.2 µM; in series [8], 6.3 µM; with HCT-116, 4.16 µM; with DU-145, 10.5 µM; with SN12C, 13.2 µM; in the series with HOP-62 it was 4.7 µM. In addition, in the series with IGROV-1, growth was halved (GI50) at 0.03 µM. Moreover, the solubility result in [2], in series [4] and in series [5] was “soluble” throughout. Besides, the inhibition entry in series [3], in [7] and in series [1] was “Active” in each case.
Consider `COc1cc2c(=O)n(CCCO)c3c4ccccc4[nH]c(=O)c3c2cc1OC`, for which the inhibition entry in [1] is “inactive”.
Take `COc1cc2c(OC)nc3c4ccccc4nc(OC)c3c2cc1OC`: the inhibition result in series [1] is “inactive”.
`COc1cc2c3c(n(C)c(=O)c2cc1OC)-c1cc2c(cc1C3=O)OCO2`: the GI50 in the series with MCF7 is 1.9 µM; in the series on UACC-62 it was 0.6 µM; with SF-539, 1.7 µM; with COLO 205 it was above 100 µM; in [6], above 100 µM; in the series with UO-31, 1.7 µM. Moreover, the GI50 stood at 6 µM in the series with K562; 22.4 µM in [8]; 11.5 µM in the series with HCT-116; 4.8 µM in the series on DU-145; 25.7 µM with SN12C; 2.8 µM in the series with HOP-62. This compound displayed a 50% growth inhibitory concentration (GI50) with IGROV-1 of 0.01 µM.

The GI50 is the concentration that inhibits growth by half. The low end stands for more potent growth inhibition, the high end for less potent growth inhibition.
